# Data as given in ChEMBL document CHEMBL2331542, “Synthesis and in vitro antibacterial activity of quinolone/naphthyridone derivatives containing 3-alkoxyimino-4-(methyl)aminopiperidine scaffolds” (2013).
# Experiments:
# Type in all cases: functional
# [1] = tested on: Escherichia coli; experiment: Antibacterial activity against extended-spectrum beta-lactamase-producing Escherichia coli isolate 12-4
# In short: (§1)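 MIC determined in vitro by a standard technique and defined as the lowest compound concentration giving complete inhibition of bacterial growth. The Gram-positive and Gram-negative panels were tested alongside gemifloxacin, levofloxacin and ciprofloxacin reference drugs.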
# [2] = tested on: Escherichia coli; experiment: Antibacterial activity against extended-spectrum beta-lactamase-producing Escherichia coli isolate 12-2; in short: as §1
# [3] = tested on: Escherichia coli; experiment: Antibacterial activity against extended-spectrum beta-lactamase-producing Escherichia coli isolate 12-1; in short: as §1
# [4] = tested on: Escherichia coli; experiment: Antibacterial activity against Escherichia coli isolate 12-5; in short: as §1
# [5] = tested on: Escherichia coli; experiment: Antibacterial activity against Escherichia coli isolate 12-4; in short: as §1
# [6] = tested on: Escherichia coli; experiment: Antibacterial activity against Escherichia coli isolate 12-1; in short: as §1
# [7] = tested on: Escherichia coli; experiment: Antibacterial activity against Escherichia coli ATCC 25922; in short: as §1
# [8] = tested on: Streptococcus pneumoniae; experiment: Antibacterial activity against Streptococcus pneumoniae isolate 12-5; in short: as §1
# [9] = tested on: Streptococcus pneumoniae; experiment: Antibacterial activity against Streptococcus pneumoniae isolate 12-2; in short: as §1
# [10] = tested on: Staphylococcus epidermidis; experiment: Antibacterial activity against methicillin-resistant Staphylococcus epidermidis isolate 12-35
# In short: (§2)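 MIC determined in vitro by standard techniques, defined as the lowest compound concentration giving complete inhibition of bacterial growth. Gemifloxacin, levofloxacin and ciprofloxacin were tested alongside as reference drugs.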
# [11] = tested on: Staphylococcus epidermidis; experiment: Antibacterial activity against methicillin-resistant Staphylococcus epidermidis isolate 12-33; in short: as §2
# [12] = tested on: Staphylococcus epidermidis; experiment: Antibacterial activity against methicillin-resistant Staphylococcus epidermidis isolate 12-5; in short: as §2
# [13] = tested on: Staphylococcus epidermidis; experiment: Antibacterial activity against methicillin-sensitive Staphylococcus epidermidis isolate 12-3; in short: as §1
# [14] = tested on: Staphylococcus epidermidis; experiment: Antibacterial activity against methicillin-sensitive Staphylococcus epidermidis isolate 12-2; in short: as §1
# [15] = tested on: Staphylococcus epidermidis; experiment: Antibacterial activity against methicillin-sensitive Staphylococcus epidermidis isolate 12-1; in short: as §1
# [16] = tested on: Staphylococcus aureus; experiment: Antibacterial activity against methicillin-resistant Staphylococcus aureus isolate 12-15; in short: as §2
# [17] = tested on: Staphylococcus aureus; experiment: Antibacterial activity against methicillin-resistant Staphylococcus aureus isolate 12-13; in short: as §2
# [18] = tested on: Staphylococcus aureus; experiment: Antibacterial activity against methicillin-resistant Staphylococcus aureus isolate 12-3; in short: as §2
# [19] = tested on: Staphylococcus aureus; experiment: Antibacterial activity against methicillin-sensitive Staphylococcus aureus isolate 12-10; in short: as §1
# [20] = tested on: Staphylococcus aureus; experiment: Antibacterial activity against methicillin-sensitive Staphylococcus aureus isolate 12-7; in short: as §1
# [21] = tested on: Staphylococcus aureus; experiment: Antibacterial activity against methicillin-sensitive Staphylococcus aureus isolate 12-6; in short: as §1
# [22] = tested on: Staphylococcus aureus; experiment: Antibacterial activity against Staphylococcus aureus […]; in short: as §1
# [23] = tested on: Pseudomonas aeruginosa; experiment: Antibacterial activity against Pseudomonas aeruginosa isolate 12-2; in short: as §1
# [24] = tested on: Pseudomonas aeruginosa; experiment: Antibacterial activity against Pseudomonas aeruginosa isolate 12-1; in short: as §1
# [25] = tested on: Pseudomonas aeruginosa; experiment: Antibacterial activity against Pseudomonas aeruginosa ATCC 27853; in short: as §1
# [26] = tested on: Klebsiella pneumoniae; experiment: Antibacterial activity against extended-spectrum beta-lactamase-producing Klebsiella pneumoniae isolate 12-4; in short: as §1
# [27] = tested on: Klebsiella pneumoniae; experiment: Antibacterial activity against extended-spectrum beta-lactamase-producing Klebsiella pneumoniae isolate 12-2; in short: as §1
# [28] = tested on: Klebsiella pneumoniae; experiment: Antibacterial activity against extended-spectrum beta-lactamase-producing Klebsiella pneumoniae isolate 12-1; in short: as §1
# [29] = tested on: Klebsiella pneumoniae; experiment: Antibacterial activity against Klebsiella pneumoniae isolate 12-4; in short: as §1
# [30] = tested on: Klebsiella pneumoniae; experiment: Antibacterial activity against Klebsiella pneumoniae isolate 12-2; in short: as §1
# [31] = tested on: Klebsiella pneumoniae; experiment: Antibacterial activity against Klebsiella pneumoniae isolate 12-1; in short: as §1
Structure (SMILES),MIC [1] [µg/mL],MIC [2] [µg/mL],MIC [3] [µg/mL],MIC [4] [µg/mL],MIC [5] [µg/mL],MIC [6] [µg/mL],MIC [7] [µg/mL],MIC [8] [µg/mL],MIC [9] [µg/mL],MIC [10] [µg/mL],MIC [11] [µg/mL],MIC [12] [µg/mL],MIC [13] [µg/mL],MIC [14] [µg/mL],MIC [15] [µg/mL],MIC [16] [µg/mL],MIC [17] [µg/mL],MIC [18] [µg/mL],MIC [19] [µg/mL],MIC [20] [µg/mL],also measured
CO/N=C1\CN(c2c(F)cc3c(=O)c(C(=O)O)cn4c3c2OC[C@@H]4C)CCC1N (stereo not given in full),16,> 128,128,128,> 128,4,8,0.5,0.5,0.5,0.5,0.5,0.5,1,0.5,1,1,1,0.25,64,MIC [21]: 0.5 µg/mL; MIC [22]: 0.5 µg/mL; MIC [23]: 16 µg/mL; MIC [24]: 16 µg/mL; MIC [25]: 32 µg/mL; MIC [26]: 128 µg/mL; MIC [27]: 16 µg/mL; MIC [28]: 0.5 µg/mL; MIC [29]: 1 µg/mL; MIC [30]: 1 µg/mL; MIC [31]: 8 µg/mL
CNC1CCN(c2c(F)cc3c(=O)c(C(=O)O)cn(C4CC4)c3c2OC)C/C1=N\OC (stereo not given),32,> 128,> 128,128,> 128,4,0.125,0.125,0.125,0.06,0.125,0.06,0.25,0.5,0.25,0.25,0.25,0.25,0.06,0.125,MIC [21]: 0.06 µg/mL; MIC [22]: 0.25 µg/mL; MIC [23]: 16 µg/mL; MIC [24]: 16 µg/mL; MIC [25]: 8 µg/mL; MIC [26]: 0.5 µg/mL; MIC [27]: 16 µg/mL; MIC [28]: 16 µg/mL; MIC [29]: 0.5 µg/mL; MIC [30]: 2 µg/mL; MIC [31]: 1 µg/mL
CNC1CCN(c2nc3c(cc2F)c(=O)c(C(=O)O)cn3C2CC2)C/C1=N\OC (stereo not given),16,> 128,> 128,> 128,> 128,4,0.125,0.5,0.5,0.25,0.06,0.25,0.5,2,0.5,1,1,1,0.25,0.5,MIC [21]: 0.25 µg/mL; MIC [22]: 0.5 µg/mL; MIC [23]: 16 µg/mL; MIC [24]: 16 µg/mL; MIC [25]: 2 µg/mL; MIC [26]: 0.125 µg/mL; MIC [27]: 16 µg/mL; MIC [28]: 16 µg/mL; MIC [29]: 0.125 µg/mL; MIC [30]: 0.5 µg/mL; MIC [31]: 0.5 µg/mL
CCO/N=C1\CN(c2nc3c(cc2F)c(=O)c(C(=O)O)cn3C2CC2)CCC1NC (stereo not given),32,> 128,> 128,> 128,> 128,32,4,0.25,0.25,1,0.25,1,1,4,1,4,4,4,0.5,32,MIC [21]: 0.25 µg/mL; MIC [22]: 0.5 µg/mL; MIC [23]: 128 µg/mL; MIC [24]: 128 µg/mL; MIC [25]: 4 µg/mL; MIC [26]: > 128 µg/mL; MIC [27]: > 128 µg/mL; MIC [28]: 64 µg/mL; MIC [29]: 2 µg/mL; MIC [30]: 4 µg/mL; MIC [31]: 4 µg/mL
CO/N=C1\CN(c2nc3c(cc2F)c(=O)c(C(=O)O)cn3C2CC2)CC1CN (stereo not given) [GEMIFLOXACIN],2,16,8,16,16,0.125,0.015,0.25,0.25,0.008,4,0.015,0.06,0.25,0.06,0.03,0.015,0.03,0.03,4,MIC [21]: 0.03 µg/mL; MIC [22]: < 0.008 µg/mL; MIC [23]: 16 µg/mL; MIC [24]: 8 µg/mL; MIC [25]: 1 µg/mL; MIC [26]: 2 µg/mL; MIC [27]: 2 µg/mL; MIC [28]: 2 µg/mL; MIC [29]: 0.06 µg/mL; MIC [30]: 0.06 µg/mL; MIC [31]: 0.03 µg/mL
